Screens from PubChem.
INS promoter act = TRM-6 insulin promoter activation | activation, % at 2 µM | TRM-6 cells (human fetal islet line), insulin promoter eGFP reporter, imaging; plate-scaled: unstimulated 0, stimulated control 100 | hit rate 0.81% among 130,000;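 active means activation at 2 µM above a set limit, confirmed on inspection of the cell images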;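 further: share of cells whose green reporter signal exceeds an intensity cutoff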
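System – TRM-6 insulin promoter–eGFP reporter cells · Probe or stimulus – 0.75 µM tamoxifen as reporter inducer · Dosing – single-point 2 µM compound dose · Incubation – tamoxifen pre-incubation 15 h overnight, then compound exposure 48 h at 37 °C · Measured by – fixed-cell fluorescence microscopy, eGFP plus Hoechst · Evaluation – percent GFP-positive cells normalized to per-plate controls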
Numbers without * were called inactive. The full list was thinned out, with hits kept by preference.

SMILES | INS promoter act
CCOC(=O)C1CCN(C(=O)Cc2cccs2)CC1 | 7
O=c1c(-c2cc3ccccc3o2)[n+]([O-])c2ccccc2n1OCc1ccccn1 | -5
CC[N+]1=C(C)C(C)(C)c2cc(C)ccc21 | 488*
Cc1nn(-c2ccccc2)c(C)c1/C=N/NC(=O)c1cc(-c2ccccc2)n[nH]1 | 125*
C=CCn1c(COc2cccc3ccc(C)nc23)nnc1SCC(=O)O | 450*
COc1cccc(C2CC(c3cccc(C)c3)n3ncnc3N2)c1 (configuration not stated) | 143
CCOC(=O)CSc1snnc1-c1ccccc1 | 0
CCc1nc(N)c(C#N)c(-c2ccc(OC)c(OC)c2)c1C | 83*
Cn1c(SCC(=O)N2CCOCC2)nc(O)cc1=O | -7
COCCn1c(C)cc(C(=O)CSc2nc3ccccc3s2)c1C | 0
CCOC(=O)N1CCN(C(=O)c2ccccc2NC(C)=O)CC1 | 4
Cc1cc(NC(=O)/C=C/c2cccc(Cl)c2)n(-c2nc3ccccc3[nH]2)n1 | 300*
COc1ccc(/C=C2\SC(=NCc3ccccc3)N(Cc3ccccc3)C2=O)cc1OC | 9
COc1ccc(NC(=O)N2CCC(c3nc4ccccc4[nH]3)CC2)cc1 | -2
O=C1NC(=O)C(CC(=O)N(Cc2ccco2)C2(C(=O)NC3CCCC3)CCCCC2)N1 (configuration not stated) | 0
COc1ccc2oc(C(F)(F)C(F)F)cc(=O)c2c1 | 5
CC(=O)NC(CCS(C)(=O)=O)C(=O)Nc1nc(C)cs1 (configuration not stated) | 750*
Cc1nc2ccccc2c(=O)n1CC(=O)N1CCOCC1 | -7
Cc1cc(C)nc(NCCO)n1 | -7
O=C(O)c1cc(S(=O)(=O)Nc2ccc3c(c2)OCCO3)c(Cl)cc1Cl | 150*
CCCCNc1cc(F)nc(N)n1 | -6
COc1ccc(CC(=O)Nc2cccc(-c3ccc4nnc(C)n4n3)c2)cc1 | 0
COC(=O)c1ccccc1NC(=S)N(Cc1ccc2c(c1)OCO2)Cc1cc2ccc(OC)cc2[nH]c1=O | 108
CCN1CCN(CCCNC(=O)c2ccc(/C=C3/Sc4ccccc4N(Cc4ccccc4F)C3=O)cc2)CC1 | -6
Cc1ccc(N=Nc2c(N)nn3c(C)cc(C)nc23)cc1 | -82
SMILES | INS promoter act
O=C(Nc1ccc([N+](=O)[O-])cn1)C1CC2CCC1C2 (configuration not stated) | -69
C=C(C)c1cccc(C(C)(C)NC(=O)N(C)C2CCN(C)CC2)c1 | 260*
CSCCC(NC(=O)c1ccc(Cl)cc1)C(=O)NC(C)(C)C (configuration not stated) | 4
COc1cccc(N2CCN(Cc3nc4ccccc4c(=O)[nH]3)CC2)c1 | -79
CC(C)CN1C(=O)/C(=C(/C#N)C(=O)NC2CCCCC2)c2ccccc21 | 8
S=c1[nH]nc(COc2ccc3ccccc3c2)o1 | 107
Cc1ccc(CSCCNC(=O)/C=C/c2ccc(Cl)cc2)cc1 | 3
Cc1nnc(SCC(=O)N2CCCCCC2)n(N)c1=O | 0
CC(=O)Oc1cccc(N2C(=O)c3ccc(C(=O)Nc4c[nH]c(=O)[nH]c4=O)cc3C2=O)c1 | 214*
CCC(=O)NC(Nc1ncc(C)s1)(C(=O)OC)C(F)(F)F (configuration not stated) | 300
CCOc1cc(CN2CCN(C(=O)c3ccco3)CC2)ccc1OC | 9
C/C(Nc1ccccc1)=C(/C#N)C(N)=O | 0
Cc1sc2nc(CN(Cc3cccs3)C(=O)C3CC3)[nH]c(=O)c2c1C | -76
CCN(CCCNC(=O)CCCOc1cc(=O)n(C)c2ccccc12)Cc1ccccc1 | 0
CS(=O)(=O)N(CC(=O)N1CCCCCC1)Cc1ccc(Cl)cc1 | -7
Cc1ccnc(SCC(=O)N2CCc3ccccc3C2)n1 | 0
CCC1CCCCN1CCCNC(=O)C1CCN(S(=O)(=O)N2CCCCC2)CC1 (configuration not stated) | 215*
Cc1ccc(-n2[nH]c(C)c(C=Nc3ccc(Br)cn3)c2=O)cc1 | 119
COC(=O)c1cn(C(=O)OC)c2ccccc12 | 226
N#CC1=C(N)SC(N)=C(C#N)C1c1ccoc1 | 32
Cc1ccc2nc(C(=O)N3CCc4c([nH]c5ccccc45)C3c3ccccn3)cn2c1 (configuration not stated) | 7
C#CC(CC)(CC)NC(=O)c1c(C)noc1C | -4
C[C@@H]1CN(Cc2cn(C)nc2-c2cccc(Cl)c2)C[C@H](C)O1 | 115
COc1ccc(NC(=O)CN(c2cccc(C(F)(F)F)c2)S(C)(=O)=O)cc1OC | 7
COc1ccccc1Oc1nc([N+](=O)[O-])nn1CC(N)=O | -3
SMILES | INS promoter act
CC1Cc2ccccc2N1C(=O)CSc1nnc(Cc2ccccc2)n1CCc1ccccc1 (configuration not stated) | 3
CSc1nc2c(c(=O)[nH]1)C(c1cccc(Br)c1)CC(=O)N2 (configuration not stated) | -9
N#C/C(=C\c1ccc(OC(=O)c2ccc(Br)s2)cc1)c1nc2ccccc2[nH]1 | 9
CCOc1ccccc1C(=O)N(Cc1cccs1)C1CCS(=O)(=O)C1 (configuration not stated) | 8
COc1ccc(CCn2nnc(-c3ccc(NC(C)=O)c(Cl)c3)n2)cc1 | 0
Cc1cc(N2CC(C(=O)NCc3cccs3)CC2=O)ccc1C(C)C (configuration not stated) | 0
COc1ccc(CCn2nnnc2C(C(C)C)N2CCN(c3ncccn3)CC2)cc1OC (configuration not stated) | 170*
Cc1cc(SCC(=O)N(C)C2CCS(=O)(=O)C2)nc2c(C)cccc12 (configuration not stated) | -5
CCOc1ccc(CC(=O)Nc2ccc(NC(=O)c3ccco3)cc2)cc1OCC | 100*
C=CCN=C1NN=C(c2ccc3c(c2)OCCO3)CS1 | 10
CCCNC(=O)c1cc2nc(-c3ccccc3)cc(C(F)(F)F)n2n1 | 0
Fc1ccc(-c2csc(N3CCSCC3)n2)cc1 | 109
CCCn1c(SCC(=O)N2c3ccc(F)cc3CCC2C)nnc1-c1ccccn1 (configuration not stated) | 305
CCn1c(=NC(=O)CSC(C)=O)sc2cc(F)ccc21 | 79*
COc1ccc2nc(NC(=O)c3cccnc3SC)sc2c1 | 0
COc1ccc(-c2nnn(Cc3ccccc3F)n2)cc1 | 521*
O=C(NC1CCCC1)C(c1ccccc1)N(Cc1ccc2c(c1)OCO2)C(=O)Cc1cccs1 (configuration not stated) | 246
O=S(=O)(NCc1ccco1)c1cccc(S(=O)(=O)N2CCOCC2)c1 | 0
O=C(Nc1sc2c(c1C(=O)N1CCOCC1)CCCCC2)c1cccnc1 | -9
COc1ccc(NC(=O)c2ccc([N+](=O)[O-])cc2[N+](=O)[O-])c(OC)c1 | 9
COc1ccc(N(CC(=O)Nc2nccs2)S(=O)(=O)c2c(C)[nH]c(=O)[nH]c2=O)cc1 | -79
NC(=O)C1CCN(C2CC(=O)N(c3ccc(F)c(Cl)c3)C2=O)CC1 (configuration not stated) | 86*
COC(=O)C1=C(C(=O)OC)C(c2ccccc2O)c2sc(=O)[nH]c2S1 (configuration not stated) | 0
CCOc1ccc(OCCN2CCCCC2)cc1 | -62
O=C(c1ccc(Cl)cc1)c1c[nH]c(C(=O)NNc2cccc(Cl)n2)c1 | 431*
Nc1ccc2nc(SCc3cccc(F)c3)sc2c1 | -78
O=C1CC(C(=O)N2CCOCC2)C2(CCCC2)O1 (configuration not stated) | 9
CCOc1cccc(-c2cc(C(=O)N3N=C(C)CC3(O)C(F)F)c3ccccc3n2)c1 (configuration not stated) | 6
